ChEMBL document CHEMBL3227951, “Alkylating nucleosides 1. Synthesis and cytostatic activity of N-glycosyl(halomethyl)-1,2,3-triazoles. A new type of alkylating agent” (J Med Chem, 1979)
Converted amounts (≈) assume the structure as drawn. The source made the active and inactive calls. No cut-off for these calls is given here.

What was measured:
HeLa = assay: In vitro cytostatic activity against human HeLa cells assessed as cell growth after 72 hrs by colorimetric method; type: functional; conditions: read-out: ED50 (the source's name)
Summary of the method: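 HeLa cells at 10⁵ cells/mL in Eagle's minimal medium with 10% fetal calf serum, Leighton tubes, 37 °C. Compound added 2-3 h after attachment, suspended in sterile saline with 0.05% Tween 80 (10% of final volume). Incubated 72 h at 37 °C. Growth measured as cell protein by the Oyama-Eagle colorimetric method. 6-Mercaptopurine was the positive control. ED50 in μg/mL.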

Mus musculus [1] = assay: In vivo cytostatic activity against mouse Ehrlich carcinoma ascites allografted in ip dosed ICR swiss mouse assessed as median survival time administered qd for 9 days beginning 24 hrs after tumor implantation; type: functional, organism-based
Summary of the method: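 Female ICR Swiss mice (19-22 g) carrying Ehrlich ascites carcinoma, following NCI protocols 1100/1200. Compound suspended in 0.9% NaCl with 0.5% Tween 80 and given ip at 0.4 mL, once daily for 9 days starting 24 h after implantation. Groups of 6 treated and 30 control mice. 5-Fluorouracil at 20 mg/kg was the positive control. T/C = median survival of treated over control, ×100.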

[2] = In vivo cytostatic activity against mouse Ehrlich carcinoma ascites allografted in ICR swiss mouse assessed as median survival time at 100 mg/kg, ip administered qd for 9 days beginning 24 hrs after tumor implantation relative to control; type: functional; conditions: route intraperitoneal
Summary of the method: (§1)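 Female ICR Swiss mice (19-22 g) bearing Ehrlich ascites carcinoma, per NCI protocols 1100/1200; compound suspended in 0.9% NaCl with 0.5% Tween 80, given ip at 0.4 mL once daily for 9 days from 24 h post-implant. Groups of 6 treated vs 30 controls; 5-fluorouracil 20 mg/kg/injection as positive control. T/C = treated/control median survival time as percentage.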

Mus musculus [3] = assay: Toxicity in ICR swiss mouse allografted with mouse Ehrlich carcinoma ascites assessed as change in body weight at 100 mg/kg, ip administered qd for 9 days beginning 24 hrs after tumor implantation; type: organism-based; parameters: dose 100 mg/kg, route intraperitoneal; conditions: in vivo
Summary of the method: (§2)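 Female ICR Swiss mice (19-22 g) carrying Ehrlich ascites carcinoma. Compound suspended in 0.9% NaCl with 0.5% Tween 80 and given ip at 0.4 mL, once daily for 9 days starting 24 h after implantation. Groups of 6 treated and 30 control mice. Read-out is the weight difference in grams between treated and control animals.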

[4] = In vivo cytostatic activity against mouse Ehrlich carcinoma ascites allografted in ICR swiss mouse assessed as median survival time at 75 mg/kg, ip administered qd for 9 days beginning 24 hrs after tumor implantation relative to control; type: functional; conditions: route intraperitoneal; summary of the method: as §1
P388 = assay: In vivo cytostatic activity against mouse P388 cells allografted in mouse assessed as increase in host life span at 50 mg/kg; type: functional
Mus musculus [5] = assay: Toxicity in ICR swiss mouse allografted with mouse Ehrlich carcinoma ascites assessed as change in body weight at 75 mg/kg, ip administered qd for 9 days beginning 24 hrs after tumor implantation; type: organism-based; parameters: dose 75 mg/kg, route intraperitoneal; conditions: in vivo; summary of the method: as §2

SMILES	EC50 (HeLa) [µg/mL]	Activity (Mus musculus [1])	other results
ICc1cn(Cc2ccccc2)nn1	2 (≈ 6.69 µM)	inactive	
CC(=O)N[C@@H]1[C@@H](OC(C)=O)[C@H](OC(C)=O)[C@@H](COC(C)=O)O[C@H]1n1nncc1CO	> 100		
CC(=O)OC[C@H]1O[C@@H](n2cc(CI)nn2)[C@H](OC(C)=O)[C@@H](OC(C)=O)[C@@H]1OC(C)=O	2 (≈ 3.71 µM)	Active	T/C [2]: 195%; Activity (Mus musculus [3]): -1.1 g
ClCc1cn(Cc2ccccc2)nn1	18 (≈ 86.7 µM)		
CC(=O)OC[C@H]1O[C@@H](n2cc(CBr)nn2)[C@H](OC(C)=O)[C@@H](OC(C)=O)[C@@H]1OC(C)=O	3.5 (≈ 7.11 µM)	Active	T/C [4]: 145%; T/C (P388): 163%; Activity (Mus musculus [5]): -0.5 g
CC(=O)N[C@@H]1[C@@H](OC(C)=O)[C@H](OC(C)=O)[C@@H](COC(C)=O)O[C@H]1n1cc(CO)nn1	> 100		
CC(=O)OC[C@H]1O[C@@H](n2nnc(CO)c2CO)[C@H](OC(C)=O)[C@@H](OC(C)=O)[C@@H]1OC(C)=O	> 100		
FCc1cn(Cc2ccccc2)nn1	> 100		
CC(=O)N[C@@H]1[C@@H](OC(C)=O)[C@H](OC(C)=O)[C@@H](COC(C)=O)O[C@H]1n1cc(CCl)nn1	20 (≈ 44.8 µM)		
BrCc1cn(Cc2ccccc2)nn1	2 (≈ 7.93 µM)	inactive	
Sc1ncnc2nc[nH]c12 [MERCAPTOPURINE ANHYDROUS]	0.1 (≈ 0.657 µM)		
CC(=O)OC[C@H]1O[C@@H](n2nncc2CCl)[C@H](OC(C)=O)[C@@H](OC(C)=O)[C@@H]1OC(C)=O	25 (≈ 55.8 µM)		
CC(=O)N[C@@H]1[C@@H](OC(C)=O)[C@H](OC(C)=O)[C@@H](COC(C)=O)O[C@H]1n1nnc(CO)c1CO	> 100		
CC(=O)N[C@@H]1[C@@H](OC(C)=O)[C@H](OC(C)=O)[C@@H](COC(C)=O)O[C@H]1n1cc(CBr)nn1	20 (≈ 40.7 µM)		
CC(=O)OC[C@H]1O[C@@H](n2nnc(CBr)c2CBr)[C@H](OC(C)=O)[C@@H](OC(C)=O)[C@@H]1OC(C)=O	3 (≈ 5.13 µM)	inactive	
CC(=O)OC[C@H]1O[C@@H](n2cc(CCl)nn2)[C@H](OC(C)=O)[C@@H](OC(C)=O)[C@@H]1OC(C)=O	37 (≈ 82.6 µM)		
CC(=O)OC[C@H]1O[C@@H](n2nnc(CCl)c2CCl)[C@H](OC(C)=O)[C@@H](OC(C)=O)[C@@H]1OC(C)=O	6 (≈ 12.1 µM)		
CC(=O)N[C@@H]1[C@@H](OC(C)=O)[C@H](OC(C)=O)[C@@H](COC(C)=O)O[C@H]1n1nncc1CCl	25 (≈ 55.9 µM)		
CC(=O)OC[C@H]1O[C@@H](n2nncc2CBr)[C@H](OC(C)=O)[C@@H](OC(C)=O)[C@@H]1OC(C)=O	4 (≈ 8.13 µM)	inactive	
